Results on 62 molecules are retold here after PubChem BioAssay AID573 (SRMLSC, 2007).

Structures are written as SMILES. Among all 65,000 compounds or so, about 1,400 (2.2%) were called active.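 Rule for the calls: active = growth inhibition at or above a cutoff equal to the mean over every tested compound plus 3 SD (cut at about 60% in these data); inactive = the rest.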 The list comes from a sample in which actives are over-represented; it also holds similar structures and randomly drawn compounds.

The assay in a line: growth inhibitors of E. coli tolC mutant, primary screen, strain BW25113 ΔtolC::kan, 384-well (AID 573). The following applies: OD615, active compounds read high, screened at 10 µM (by protocol). The method, boiled down:
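Test system: tolC-deleted E. coli BW25113; medium: LB with kanamycin 50 µg/mL; compound: single-point testing at 10 µM; incubation: 20 h compound exposure of bacteria at 37 °C; signal: OD at 615 nm; evaluation: growth inhibition in percent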
As to `CCOc1ccc2nc(N3CCCN(C(=O)Nc4ccccc4C)CC3)c(C#N)cc2c1`, the growth inhibition was 62.3% (active). On to `Cc1cc(NC(=O)CCC2COc3ccccc3O2)no1` (configuration not stated), for which the growth inhibition was 0.5% (inactive). The same measure for `CCn1cc(C(=O)NCc2ccc3c(c2)OCO3)c2cc(OC)c(OC)cc2c1=O`: -12.7% (inactive).

Regarding `Cc1c(C(=O)N2CCOCC2)[nH]c2ccc(OCc3ccccc3)cc12`, the growth inhibition was 1.84% (inactive). Take `CC(C)Cc1cc(C(=O)NCCc2ccccc2)no1`: the growth inhibition was 9.12% (inactive). With `Cc1cccc(NC(=O)CSC(N)=O)c1C`, the growth inhibition is -15.7% (inactive). For `CC(C(=O)N1CCOCC1)N1c2cccc3cccc(c23)S1(=O)=O` (configuration not stated), the growth inhibition is -2.26% (inactive).

As to `Cc1nc2c(c(=O)n1Cc1ccco1)c1nc3ccccc3nc1n2Cc1ccccc1`, the growth inhibition was 14.7% (inactive). The figure for `COc1ccccc1N1CCN(C(=O)CN(Cc2ccc(Cl)cc2)S(C)(=O)=O)CC1` is 25.9% (inactive); for `CCOC(=O)N1CCN(C(=O)C2CCN(c3ncnc4c3sc3cccc(F)c34)CC2)CC1` it is 32.2% (inactive); for `COc1ccc(CCN2C(=O)c3[nH]nc(-c4ccccc4O)c3C2c2ccc(C)cc2)cc1OC` (configuration not stated) it is 64.4% (active). Turning to `COC(=O)COc1ccc(S(=O)(=O)Nc2ccc(NC(C)=O)cc2)cc1`, the growth inhibition was -1.6% (inactive). For the molecule `c1ccc(CSc2nnc(-c3ccco3)c(-c3ccco3)n2)cc1`, the growth inhibition is 72.5% (active). In the case of `COc1ncnc2sc3c(c12)CCCC3`, the growth inhibition is 2.48% (inactive). As to `CC(C)C(=O)N1c2ccccc2NC2=C(C(=O)CCC2)C1c1ccc(N(C)C)cc1` (configuration not stated), the growth inhibition was -4.93% (inactive). `CCN1CCCC1CNc1ncnc2c1[nH]c1ccc(F)cc12` (configuration not stated): the growth inhibition is 3.38% (inactive). On to `O=C(CSc1nc2ccccc2o1)N1CCN(c2ccccc2)CC1`, for which the growth inhibition was 5.08% (inactive). Regarding `Cc1ccc(S(=O)(=O)N2CCC(C(=O)N[C@@H](C)C(=O)NCCc3ccccc3)CC2)cc1`, the growth inhibition was -5.94% (inactive). As to `CC(C)Cc1cc(C(=O)Nc2cc(Br)ccc2O)no1`, the growth inhibition was 80.4% (active). Regarding `CCOC(=O)N1CCN(S(=O)(=O)c2ccc(C(=O)Nc3ccc(F)cc3F)cc2)CC1`, the growth inhibition was -4.51% (inactive). On to `COCC(C)n1c(SCc2ccc(C(=O)OC)o2)nc2ccccc2c1=O` (configuration not stated), for which the growth inhibition was 33.1% (inactive). The same measure for `CCCCC(=O)N(c1ccc(OC)cc1)C1C=CS(=O)(=O)C1` (configuration not stated): -9.87% (inactive); for `O=C(CCCCn1c(=O)[nH]c2ccccc2c1=O)NCc1ccc2c(c1)OCO2`: 1.02% (inactive).

For the molecule `CCCCCCn1c(CN2CCCC(C)C2)nc2c1c(=O)n(C)c(=O)n2C` (configuration not stated), the growth inhibition was 60.7% (active).

Take `CCCCc1nc2ccccc2c(=O)n1NC(=O)c1c(O)c2cccc3c2n(c1=O)CC3`: the growth inhibition is 34.2% (inactive). As for `Cc1ccc(S(=O)(=O)N2CC(=O)Nc3ccccc32)cc1C`, the growth inhibition was -6.32% (inactive). Regarding `COCCNC(=O)c1ccccc1-c1nc(-c2ccccc2Cl)no1`, the growth inhibition was 1.03% (inactive). The figure for `N#Cc1nc(-c2ccc(OCc3ccccc3)cc2)oc1NCCCN1CCOCC1` is 96.3% (active); for `O=C1CCCN1CCCNc1ncnc2c1[nH]c1ccccc12` it is -26.6% (inactive); for `O=c1oc2c(CN3CCCCC3)c(O)ccc2c2c1CCCCC2` it is 2.35% (inactive). As for `Cc1ccccc1-c1nc(CS(=O)(=O)CC(=O)N2CCc3ccccc3C2)c(C)o1`, the growth inhibition was 63% (active). Turning to `COc1ccc(OC)c(S(=O)(=O)N(C)CC(=O)N2CCN(c3ccccc3)CC2)c1`, the growth inhibition was 8.54% (inactive). Turning to `CCCSc1nc2c(c(=O)[nH]c(=O)n2C)n1CCc1ccccc1`, the growth inhibition was 5.24% (inactive). As to `CC1CCCC(C)N1C(=O)CN1CCN(c2nc(-c3ccc(F)cc3)cs2)CC1` (configuration not stated), the growth inhibition is 100% (active). Take `CCOC(=O)c1c(-n2cnnn2)sc(C)c1C`: the growth inhibition was 1.46% (inactive).

Take `Cc1cc(C)nc(N2CCN(c3ncnc4c3oc3ccccc34)CC2)n1`: the growth inhibition was -15.7% (inactive). The figure for `COc1ccc(OC)c2sc(NC(=O)C3COc4ccccc4O3)nc12` (configuration not stated) is 70.5% (active); for `CCCC(=O)NC(C)C(c1cccs1)N1CCN(c2ccccc2)CC1` (configuration not stated) it is 1.14% (inactive).

In the case of `Clc1ccccc1CSc1nnc(-c2ccco2)c(-c2ccco2)n1`, the growth inhibition is 9.86% (inactive). With `COc1c(F)c(F)c(-c2csc(N)n2)c(F)c1F`, the growth inhibition was 9.92% (inactive). Turning to `CNC(=O)c1c(NC(=O)c2ccc(S(=O)(=O)N3CCOCC3)cc2)sc2c1CCC2`, the growth inhibition was 10.9% (inactive). The figure for `CCOC(=O)C1C(=O)C=C(c2ccc(OC)cc2)CC1c1ccco1` (configuration not stated) is 85.4% (active); for `C=CCn1c(SCc2nnc(-c3ccccc3)o2)nnc1C(O)c1ccccc1` (configuration not stated) it is 0.17% (inactive). Regarding `CCOC(=O)c1c(NC(=O)CSc2nnc(C)c(=O)[nH]2)sc2c1CCC2`, the growth inhibition was 66.5% (active). The same measure for `COc1ccc(-c2cc(C(F)(F)F)nc(SCCC(=O)NCc3ccco3)n2)cc1`: -9.96% (inactive). As for `CCCOC(=O)c1cc2ccccc2oc1=O`, the growth inhibition is -13.8% (inactive). For the molecule `CCCC(=O)Nc1c(O)c2ccccc2[nH]c1=O`, the growth inhibition was -32.1% (inactive). `CCOc1ccccc1NC(=O)C1CCN(S(=O)(=O)c2c(C)nn(C)c2C)CC1`: the growth inhibition was -6.48% (inactive).

As to `NC(=O)C1CC=CCC1C(=O)OCC(Cl)=C(Cl)Cl` (configuration not stated), the growth inhibition was 3.92% (inactive). With `Cc1ccc(F)cc1NC(=O)c1cccc(N(C)C)c1`, the growth inhibition is -26.6% (inactive). The same measure for `CCN(CC)S(=O)(=O)c1cccc(C(=O)Nc2ccccc2)c1`: 38.8% (inactive). `Cc1nc(SCC(=O)Nc2cc(C)on2)c2c3c(sc2n1)CCCC3`: the growth inhibition is 12.3% (inactive). The same measure for `CN(C)[C@@H]1C(=O)C(C(N)=O)=C(O)[C@@]2(O)C(=O)C3=C(O)c4c(O)ccc(Cl)c4[C@@H](O)[C@H]3C[C@@H]12`: 100% (active). `N#Cc1c(N)n(CCOC(=O)c2ccc(Cl)cc2)c2nc3ccccc3nc12`: the growth inhibition is 5% (inactive).

`COc1ccc(CCNS(=O)(=O)c2ccc(F)cc2)cc1OC`: the growth inhibition was -5.35% (inactive). For the molecule `CCS(=O)(=O)n1nc(-c2ccccc2)nc1SCc1ccccc1`, the growth inhibition is 62.5% (active). As for `COc1ccc(S(=O)(=O)N2CCOCC2)cc1C(=O)Nc1nc2ccccc2s1`, the growth inhibition is -15.6% (inactive). With `CC1(C)Cc2ccccc2-c2nc(CN3CCOCC3)[nH]c(=O)c21`, the growth inhibition was 5.57% (inactive).

Regarding `O=C(CSc1nnc(-c2ccco2)n1CC1CCCO1)c1ccccc1` (configuration not stated), the growth inhibition was -11.9% (inactive). For the molecule `O=C1CSC(c2cccc(F)c2)N1c1ccccc1F` (configuration not stated), the growth inhibition is 9.21% (inactive).

Turning to `CCOC(=O)c1cc2cc(-c3c(C(=O)OCC)oc4cc(O)cc(O)c4c3=O)ccc2o1`, the growth inhibition is 87.4% (active). As to `O=C(CSc1nnc(-c2ccco2)n1Cc1ccccc1)NC(=O)NCc1ccco1`, the growth inhibition was 12.2% (inactive).
